From ChEMBL document CHEMBL4257584, “Sterol 14α-Demethylase Structure-Based Optimization of Drug Candidates for Human Infections with the Protozoan Trypanosomatidae” (J Med Chem, 2018)
The source made the active and inactive calls. The rule behind the calls is not given here.

Experiments:
Trypanosoma cruzi = assay: Antiparasitic activity against GFP-expressing Trypanosoma cruzi Y amastigote formss infected in cardiomyocytes assessed as reduction in rate of parasite multiplication within infected cardiomyocytes measured at 72 hrs post infection by fluorescence microscopy; format: functional, organism-based
Summary of the method: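 GFP-expressing trypomastigotes (Tulahuen or Y strain) infect cardiomyocyte monolayers at 10 parasites per cell, in DMEM + 10% FBS. Unbound parasites are washed off. At 24 h of infection, inhibitors at 0.5–25 nM in DMSO/DMEM are added and cultured 48 h. Read-out is at 72 h post-infection as GFP fluorescence (RFU) after PBS wash; microscopy uses paraformaldehyde fixation, DAPI and phalloidin stain. Triplicate.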

Mus musculus [1] = assay: Toxicity in Swiss Webster mouse assessed as effect on spleen weight at 200 mg/kg, po administered as single dose measured after 48 hrs; format: organism-based; conditions: in vivo
Summary of the method: (§1)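 Swiss Webster mice (21–23 g, n=3) get a single oral 200 mg/kg dose, given as in the PK study. They are inspected for toxic and sub-toxic signs per OECD guidelines (behaviour, motility, neurological state, skin, fur), and body weight is tracked 0–48 h. At 48 h, mice are euthanized and organ weights are normalized to body weight. Blood is taken for haematology and plasma biochemistry.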

[2] = Half life in Sprague-Dawley rat liver microsomes at 1 uM preincubated for 5 mins followed by NADPH addition and measured by LC/MS/MS analysis; format: ADME, microsome; conditions: microsomes, 1 µM
[3] = Lipophilicity, log P of the compound; format: physicochemical; conditions: octanol/water
Mus musculus [4] = assay: Toxicity in Swiss Webster mouse assessed as effect on body weight at 200 mg/kg, po administered as single dose measured after 48 hrs; format: organism-based; conditions: in vivo; summary of the method: as §1
Mus musculus [5] = assay: Toxicity in Swiss Webster mouse assessed as effect on neurological conditions at 200 mg/kg, po administered as single dose measured after 48 hrs; format: organism-based; conditions: in vivo; summary of the method: as §1
[6] = Drug uptake in BALB/c mouse lungs at 25 mg/kg, po via gavage measured after 4 hrs post dose by […]; format: ADME, organism-based, Lung; conditions: read-out: Drug uptake
Summary of the method: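 BALB/c mice get a single oral gavage dose of 25 mg/kg; tissues are collected 4 h post-dose. About 100 mg tissue is diluted 5-fold in PBS and homogenized. Homogenate is extracted as for plasma (ketoconazole internal standard, acetonitrile extraction) and quantified by HPLC-UV at 291 nm, 0.1 μM detection limit, n=2.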

[7] = Hepatic clearance in Sprague-Dawley rat liver microsomes at 1 uM preincubated for 5 mins followed by NADPH addition and measured after 45 mins by LC/MS/MS analysis; format: ADME, microsome
Summary of the method: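 Pooled liver microsomes at 0.5 mg/mL: human (mixed gender), male Sprague-Dawley rat, or male CD-1 mouse, with test compound at 1 μM, triplicate. In vitro t1/2 is scaled to CLint (45 mg microsomes/g liver; 45 g liver/kg scaling factor). CLhep uses well-stirred model with hepatic blood flow 21 (human), 70 (rat), 90 (mouse) mL/min/kg.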

Mus musculus [8] = assay: Toxicity in Swiss Webster mouse assessed as effect on skin at 200 mg/kg, po administered as single dose measured after 48 hrs; format: organism-based; conditions: in vivo; summary of the method: as §1
[9] = Hepatic clearance in human liver microsomes at 1 uM preincubated for 5 mins followed by NADPH addition and measured after 45 mins by LC/MS/MS analysis; format: ADME, microsome
[10] = biological target: Lanosterol 14-alpha-demethylase (Trypanosoma brucei brucei (strain 927/4 GUTat10.1)) (UniProt Q385E8); assay: Inhibition of Trypanosoma brucei […] CYP51 expressed in Escherichia coli using [3-3H]-obtusifoliol as substrate after 60 mins by LC-MS analysis
Lanosterol 14-alpha-demethylase (Trypanosoma brucei brucei (strain 927/4 GUTat10.1)), sequence (Q385E8 1-481): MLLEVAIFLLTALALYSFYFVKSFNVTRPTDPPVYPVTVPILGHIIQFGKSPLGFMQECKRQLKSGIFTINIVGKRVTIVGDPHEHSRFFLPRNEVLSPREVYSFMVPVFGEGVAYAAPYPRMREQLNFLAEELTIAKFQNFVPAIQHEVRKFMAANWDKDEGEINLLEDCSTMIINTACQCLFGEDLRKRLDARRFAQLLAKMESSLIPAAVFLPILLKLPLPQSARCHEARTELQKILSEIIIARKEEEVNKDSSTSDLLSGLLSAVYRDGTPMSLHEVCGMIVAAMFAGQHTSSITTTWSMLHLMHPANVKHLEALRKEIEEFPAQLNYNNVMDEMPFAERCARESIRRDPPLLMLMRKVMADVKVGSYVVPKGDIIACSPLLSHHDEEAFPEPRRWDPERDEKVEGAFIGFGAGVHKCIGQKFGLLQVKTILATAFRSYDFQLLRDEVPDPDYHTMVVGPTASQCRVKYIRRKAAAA
Summary of the method: (§2)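 Reconstituted reaction: 1 μM purified CYP51, 2 μM T. brucei NADPH-P450 reductase, 100 μM dilauroylphosphatidylcholine, isocitrate dehydrogenase/isocitrate regeneration, 50 mM K phosphate pH 7.2, 10% glycerol. [3-3H]sterol substrate at 50 μM final (eburicol for T. cruzi; obtusifoliol for T. brucei and L. infantum) with inhibitor at 1.1 μM final. Preincubate 60 s at 37 °C, start with 100 μM NADPH, run 60 min, EtOAc extraction. Gives % inhibition of 14α-demethylation, triplicate, mean ± SD.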

[11] = biological target: Putative lanosterol 14-alpha-demethylase (Leishmania infantum) (UniProt A2TEF2); assay: Inhibition of Leishmania infantum CYP51 expressed in Escherichia coli using [3-3H]-obtusifoliol as substrate after 60 mins by LC-MS analysis; summary of the method: as §2
Putative lanosterol 14-alpha-demethylase (Leishmania infantum), sequence (A2TEF2 1-480): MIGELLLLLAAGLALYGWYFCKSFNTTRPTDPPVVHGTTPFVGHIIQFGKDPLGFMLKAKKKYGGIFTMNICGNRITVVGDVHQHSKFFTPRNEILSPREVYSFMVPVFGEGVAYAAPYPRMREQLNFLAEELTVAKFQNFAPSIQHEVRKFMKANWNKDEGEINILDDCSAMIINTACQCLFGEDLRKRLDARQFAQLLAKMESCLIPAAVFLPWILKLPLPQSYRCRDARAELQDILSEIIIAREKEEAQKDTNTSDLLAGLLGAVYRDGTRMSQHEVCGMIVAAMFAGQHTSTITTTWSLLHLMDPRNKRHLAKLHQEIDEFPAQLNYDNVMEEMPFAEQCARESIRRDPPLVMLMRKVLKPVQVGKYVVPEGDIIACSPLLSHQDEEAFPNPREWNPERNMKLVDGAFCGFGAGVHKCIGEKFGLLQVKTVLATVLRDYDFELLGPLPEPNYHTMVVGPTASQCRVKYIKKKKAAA

Mus musculus [12] = assay: Toxicity in Swiss Webster mouse assessed as effect on lung weight at 200 mg/kg, po administered as single dose measured after 48 hrs; format: organism-based; conditions: in vivo; summary of the method: as §1

O=C(N[C@@H](Cn1ccnc1)c1c(F)cc(-c2ccc(F)cc2)cc1F)c1ccc(-c2nnc(-c3ccccc3)o2)cc1
EC50 (Trypanosoma cruzi): 1 nM
Activity (Mus musculus [1]): Non-Toxic
t1/2 [2]: 50 min
logP [3]: 5.6
Activity (Mus musculus [4]): Non-Toxic
Activity (Mus musculus [5]): Non-Toxic
concentration at 4 h [6]: 57 µM
CLhep predicted at 1 µM [7]: 31.1 mL/min/kg
Activity (Mus musculus [8]): Non-Toxic
CLhep predicted at 1 µM [9]: 10.1 mL/min/kg
inhibition [10]: Active
inhibition [11]: Active
Activity (Mus musculus [12]): Non-Toxic
